Measurements reported in ChEMBL document CHEMBL1629526, “4-[1-(Substituted aryl/alkyl carbonyl)-benzoimidazol-2-yl]-benzenesulfonic acids: synthesis, antimicrobial activity, QSAR studies, and antiviral evaluation” (Eur J Med Chem, 2010).
≈ marks a conversion by molar mass, not a printed value.

Tests used:
Influenza A virus [1] = test: Antiviral activity against Influenza A H3N2 virus subtype infected in MDCK cells assessed as inhibition of virus induced cytopathicity by visual scoring of CPE; type: functional, organism-based
Felid alphaherpesvirus 1 = test: Antiviral activity against Feline herpesvirus 1 infected in cat CRFK cells assessed as inhibition of virus induced cytopathicity after 2 to 4 days by MTS assay; type: functional, organism-based; settings: Felid alphaherpesvirus 1, CRFK
[2] = Cytotoxicity against cat CRFK cells assessed as cell viability by MTS assay; type: cell-based, Felis catus
Summary of the method: (§1)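 Uninfected cultures were run in parallel with the antiviral assays. Viability was read by colorimetric formazan MTS assay.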

Escherichia coli = test: Antimicrobial activity against Escherichia coli after 24 hrs by tube dilution method; type: functional
Influenza B virus [3] = test: Antiviral activity against Influenza B virus infected in MDCK cells assessed as inhibition of virus induced cytopathicity after 2 to 4 days by MTS assay; type: functional, organism-based
HeLa = test: Cytotoxicity against human HeLa cells assessed as cell viability by MTS assay; type: cell-based; settings: hela; summary of the method: as §1
[4] = Cytotoxicity against human HeLa cells assessed as altered cell morphology; type: cell-based
Summary of the method: (§2)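 Uninfected cell cultures run alongside the antiviral assays, exposed to serial compound dilutions and incubated at 37 °C for 2–4 days. Toxicity was scored microscopically and reported as the minimum cytotoxic concentration (MCC), the lowest concentration causing a detectable change in normal cell morphology.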

Feline coronavirus = test: Antiviral activity against Feline coronavirus infected in cat CRFK cells assessed as inhibition of virus induced cytopathicity after 2 to 4 days by MTS assay; type: functional, organism-based; settings: Alphacoronavirus 1, CRFK
Bacillus subtilis = test: Antimicrobial activity against Bacillus subtilis after 24 hrs by tube dilution method; type: functional
Summary of the method: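 Serial dilutions in double-strength nutrient broth (I.P.) with ciprofloxacin as reference, tube dilution, incubated 37 °C for 24 h. MIC is the lowest concentration that inhibited growth.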

[5] = Cytotoxicity against MDCK cells assessed as altered cell morphology; type: cell-based, Canis lupus familiaris; settings: dog; summary of the method: as §2
Aspergillus niger = test: Antimicrobial activity against Aspergillus niger after 7 days by tube dilution method; type: functional; settings: 168 h
Vaccinia virus = test: Antiviral activity against Vaccinia virus infected in HEL cells assessed as inhibition of virus induced cytopathicity after 2 to 4 days by MTS assay; type: functional, organism-based; settings: Orthopoxvirus vaccinia
[6] = tested on: Respiratory syncytial virus; test: Antiviral activity against Respiratory syncytial virus infected in human HeLa cells assessed as inhibition of virus induced cytopathicity after 2 to 4 days by MTS assay; type: functional, organism-based
Coxsackievirus B4 [7] = test: Antiviral activity against coxsackievirus B4 infected in human HeLa cells assessed as inhibition of virus induced cytopathicity after 2 to 4 days by MTS assay; type: functional, organism-based; settings: Enterovirus B
Staphylococcus aureus = test: Antimicrobial activity against Staphylococcus aureus after 24 hrs by tube dilution method; type: functional
[8] = tested on: Vesicular stomatitis virus; test: Antiviral activity against Vesicular stomatitis virus infected in human HeLa cells assessed as inhibition of virus induced cytopathicity after 2 to 4 days by MTS assay; type: functional, organism-based
[9] = tested on: Vesicular stomatitis virus; test: Antiviral activity against Vesicular stomatitis virus infected in HEL cells assessed as inhibition of virus induced cytopathicity after 2 to 4 days by MTS assay; type: functional, organism-based
Sindbis virus = test: Antiviral activity against Sindbis virus infected in african green monkey Vero cells assessed as inhibition of virus induced cytopathicity after 2 to 4 days by MTS assay; type: functional, organism-based
Influenza B virus [10] = test: Antiviral activity against Influenza B virus infected in MDCK cells assessed as inhibition of virus induced cytopathicity by visual scoring of CPE; type: functional, organism-based
MDCK = test: Cytotoxicity against MDCK cells assessed as cell viability by MTS assay; type: cell-based, Canis lupus familiaris; settings: dog, mdck; summary of the method: as §1
[11] = tested on: Vesicular stomatitis virus; test: Antiviral activity against Vesicular stomatitis virus infected in human HeLa cells assessed as inhibition of virus induced cytopathicity by visual scoring of CPE; type: functional, organism-based
[12] = Cytotoxicity against african green monkey Vero cells assessed as altered cell morphology; type: cell-based; settings: chlorocebus sabaeus; summary of the method: as §2
[13] = tested on: Mammalian orthoreovirus 1; test: Antiviral activity against Reovirus 1 virus infected in african green monkey Vero cells assessed as inhibition of virus induced cytopathicity after 2 to 4 days by MTS assay; type: functional, organism-based; settings: Mammalian orthoreovirus 1, Vero
[14] = Cytotoxicity against human HEL cells assessed as altered cell morphology; type: cell-based; summary of the method: as §2
[15] = tested on: Respiratory syncytial virus; test: Antiviral activity against Respiratory syncytial virus infected in human HeLa cells assessed as inhibition of virus induced cytopathicity by visual scoring of CPE; type: functional, organism-based
Human alphaherpesvirus 1 [16] = test: Antiviral activity against Herpes simplex virus 1 KOS infected in HEL cells assessed as inhibition of virus induced cytopathicity after 2 to 4 days by MTS assay; type: functional, organism-based; settings: Human alphaherpesvirus 1, KOS
Human respirovirus 3 = test: Antiviral activity against parainfluenza-3 virus infected in african green monkey Vero cells assessed as inhibition of virus induced cytopathicity after 2 to 4 days by MTS assay; type: functional, organism-based; settings: Human respirovirus 3, Vero
Coxsackievirus B4 [17] = test: Antiviral activity against coxsackievirus B4 infected in human HeLa cells assessed as inhibition of virus induced cytopathicity by visual scoring of CPE; type: functional, organism-based; settings: Enterovirus B
Punta Toro virus = test: Antiviral activity against Punta Toro virus infected in african green monkey Vero cells assessed as inhibition of virus induced cytopathicity after 2 to 4 days by MTS assay; type: functional, organism-based
Candida albicans = test: Antimicrobial activity against Candida albicans after 48 hrs by tube dilution method; type: functional
Coxsackievirus B4 [18] = test: Antiviral activity against Coxsackie virus B4 infected in african green monkey Vero cells assessed as inhibition of virus induced cytopathicity after 2 to 4 days by MTS assay; type: functional, organism-based; settings: Enterovirus B
Influenza A virus [19] = test: Antiviral activity against Influenza A H3N2 virus subtype infected in MDCK cells assessed as inhibition of virus induced cytopathicity after 2 to 4 days by MTS assay; type: functional, organism-based
Human alphaherpesvirus 2 = test: Antiviral activity against Herpes simplex virus 2 G infected in HEL cells assessed as inhibition of virus induced cytopathicity after 2 to 4 days by MTS assay; type: functional, organism-based; settings: Human alphaherpesvirus 2, strain G
Human alphaherpesvirus 1 [20] = test: Antiviral activity against thymidine kinase deficient acyclovir-resistant Herpes simplex virus 1 KOS infected in HEL cells assessed as inhibition of virus induced cytopathicity after 2 to 4 days by MTS assay; type: functional, organism-based; settings: Human alphaherpesvirus 1, KOS

Structure (SMILES) | EC50 (Influenza A virus [1]) [µg/mL] | EC50 (Felid alphaherpesvirus 1) [µg/mL] | CC50 ([2]; crfk) [µg/mL] | MBC (Escherichia coli) [µg/mL] | EC50 (Influenza B virus [3]) [µg/mL] | CC50 (HeLa) [µg/mL] | MCC [4] [µg/mL] | EC50 (Feline coronavirus) [µg/mL] | MBC (Bacillus subtilis) [µg/mL] | MCC [5] [µg/mL] | MFC (Aspergillus niger) [µg/mL] | EC50 (Vaccinia virus) [µg/mL] | EC50 [6] [µg/mL] | EC50 (Coxsackievirus B4 [7]) [µg/mL] | MBC (Staphylococcus aureus) [µg/mL] | EC50 [8] [µg/mL] | MCC [14] [µg/mL] | EC50 (Human alphaherpesvirus 1 [16]) [µg/mL] | EC50 (Human alphaherpesvirus 2) [µg/mL] | EC50 (Human alphaherpesvirus 1 [20]) [µg/mL] | further results
CCCCCCCC/C=C/CCCCCCCC(=O)n1c(-c2ccc(S(=O)(=O)O)cc2)nc2ccccc21 | > 100 | > 100 | > 100 | 3.12 (≈ 5.79 µM) | > 100 | > 100 | > 100 | > 100 | 50 (≈ 92.8 µM) | > 100 | > 50 | > 100 | > 100 | > 100 | 12.5 (≈ 23.2 µM) | > 100 | > 100 | > 100 | > 100 | > 100 | EC50 [9]: > 100 µg/mL; EC50 (Sindbis virus): > 100 µg/mL; EC50 (Influenza B virus [10]): > 100 µg/mL; CC50 (MDCK): > 100 µg/mL; EC50 [11]: > 100 µg/mL; MCC [12]: > 100 µg/mL; EC50 [13]: > 100 µg/mL; EC50 [15]: > 100 µg/mL; EC50 (Human respirovirus 3): > 100 µg/mL; EC50 (Coxsackievirus B4 [17]): > 100 µg/mL; EC50 (Punta Toro virus): > 100 µg/mL; MFC (Candida albicans): 50 µg/mL (≈ 92.8 µM); EC50 (Coxsackievirus B4 [18]): > 100 µg/mL; EC50 (Influenza A virus [19]): > 100 µg/mL
Cc1ccc(S(=O)(=O)n2c(-c3ccc(S(=O)(=O)O)cc3)nc3ccccc32)cc1 | > 100 | > 100 | > 100 | 12.5 (≈ 29.2 µM) | > 100 | > 100 | > 100 | > 100 | 12.5 (≈ 29.2 µM) | > 100 | > 50 | > 100 | > 100 | > 100 | 6.25 (≈ 14.6 µM) | > 100 | > 100 | > 100 | > 100 | > 100 | EC50 [9]: > 100 µg/mL; EC50 (Sindbis virus): > 250 µg/mL; EC50 (Influenza B virus [10]): > 100 µg/mL; CC50 (MDCK): > 100 µg/mL; EC50 [11]: > 100 µg/mL; MCC [12]: > 100 µg/mL; EC50 [13]: 100 µg/mL (≈ 233 µM); EC50 [15]: > 100 µg/mL; EC50 (Human respirovirus 3): > 100 µg/mL; EC50 (Coxsackievirus B4 [17]): > 100 µg/mL; EC50 (Punta Toro virus): > 100 µg/mL; MFC (Candida albicans): 50 µg/mL (≈ 117 µM); EC50 (Coxsackievirus B4 [18]): > 100 µg/mL; EC50 (Influenza A virus [19]): > 100 µg/mL
O=c1[nH]c(=O)n([C@H]2C[C@H](O)[C@@H](CO)O2)cc1/C=C/Br [BRIVUDINE] | – | – | – | – | – | – | – | – | – | – | – | 112 (≈ 336 µM) | – | – | – | – | > 250 | – | – | > 250 | –
Nc1ccn(C[C@@H](CO)OCP(=O)(O)O)c(=O)n1.O.O [CIDOFOVIR] | – | – | – | – | – | – | – | – | – | – | – | > 250 | – | – | – | – | > 250 | 0.4 | 0.2 | > 250 | –
Nc1nc2c(ncn2COC(CO)CO)c(=O)[nH]1 [GANCICLOVIR] | – | > 100 | – | – | – | – | – | 1.7 (≈ 6.66 µM) | – | – | – | – | – | – | – | – | > 100 | 0.03 (≈ 0.118 µM) | 0.03 (≈ 0.118 µM) | 58 (≈ 227 µM) | CC50 ([2]; CRFK cells, read-out: CC50): > 100 µg/mL
